39 molecules from ChEMBL document CHEMBL3352338, “Development and biological evaluation of potent and selective c-KIT(D816V) inhibitors” (J Med Chem, 2014) can be followed below.

Calls of active or inactive are those of the source. The calls are words filed in the database; no cut-off is given here. Some results are limits rather than exact numbers.

The target of experiment [1] is Mast/stem cell growth factor receptor Kit (Homo sapiens, UniProt P10721, D816V). As to the kind of experiment: Inhibition of c-KIT D816V mutant (unknown origin).
Chain of Mast/stem cell growth factor receptor Kit (Homo sapiens, UniProt P10721, D816V) (P10721 26-976 D816V limits assumed): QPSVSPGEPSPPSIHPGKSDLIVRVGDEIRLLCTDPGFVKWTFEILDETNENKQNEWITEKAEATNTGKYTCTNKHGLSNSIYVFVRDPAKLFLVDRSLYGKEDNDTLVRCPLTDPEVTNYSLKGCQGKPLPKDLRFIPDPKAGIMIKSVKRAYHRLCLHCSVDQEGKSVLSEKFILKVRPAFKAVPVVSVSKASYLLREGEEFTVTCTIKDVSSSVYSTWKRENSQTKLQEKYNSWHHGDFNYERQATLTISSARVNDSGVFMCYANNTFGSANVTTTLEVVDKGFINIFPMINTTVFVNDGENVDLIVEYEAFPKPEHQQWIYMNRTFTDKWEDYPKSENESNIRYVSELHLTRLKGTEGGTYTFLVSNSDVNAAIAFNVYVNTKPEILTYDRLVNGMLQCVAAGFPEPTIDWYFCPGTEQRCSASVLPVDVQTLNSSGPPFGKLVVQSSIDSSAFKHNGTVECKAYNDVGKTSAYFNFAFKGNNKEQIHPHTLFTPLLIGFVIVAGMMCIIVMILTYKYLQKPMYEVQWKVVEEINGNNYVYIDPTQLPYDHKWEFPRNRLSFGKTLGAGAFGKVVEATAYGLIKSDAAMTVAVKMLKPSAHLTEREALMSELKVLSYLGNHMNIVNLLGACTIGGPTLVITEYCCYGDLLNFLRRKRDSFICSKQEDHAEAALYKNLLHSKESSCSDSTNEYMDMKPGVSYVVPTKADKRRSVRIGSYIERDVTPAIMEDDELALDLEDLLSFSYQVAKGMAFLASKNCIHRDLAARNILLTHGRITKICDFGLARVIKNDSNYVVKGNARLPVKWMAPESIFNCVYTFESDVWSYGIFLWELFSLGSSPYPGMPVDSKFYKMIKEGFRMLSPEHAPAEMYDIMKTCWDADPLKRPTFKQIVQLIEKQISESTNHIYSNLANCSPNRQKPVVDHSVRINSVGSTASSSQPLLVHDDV
Experiment [2] addresses Phosphatidylinositol 4,5-bisphosphate 3-kinase catalytic subunit alpha isoform (Homo sapiens, UniProt P42336). As to the kind of experiment: Inhibition of PI3Kalpha (unknown origin).
A short description of experiment [3]: Antiproliferative activity against human HMC-1.2 cells carrying V560G, D816V mutant assessed as cell growth inhibition by MTT assay. The format is functional, cell-based. The essentials: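 Cell viability by MTT assay in imatinib-resistant HMC-1.2 human mast cells (V560G, D816V), 48 h exposure across a range of concentrations.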
In experiment [4] the target is Mast/stem cell growth factor receptor Kit (Homo sapiens, UniProt P10721). As to the kind of experiment: Inhibition of wild type c-KIT (unknown origin).
Chain of Mast/stem cell growth factor receptor Kit (Homo sapiens, UniProt P10721) (P10721 whole entry): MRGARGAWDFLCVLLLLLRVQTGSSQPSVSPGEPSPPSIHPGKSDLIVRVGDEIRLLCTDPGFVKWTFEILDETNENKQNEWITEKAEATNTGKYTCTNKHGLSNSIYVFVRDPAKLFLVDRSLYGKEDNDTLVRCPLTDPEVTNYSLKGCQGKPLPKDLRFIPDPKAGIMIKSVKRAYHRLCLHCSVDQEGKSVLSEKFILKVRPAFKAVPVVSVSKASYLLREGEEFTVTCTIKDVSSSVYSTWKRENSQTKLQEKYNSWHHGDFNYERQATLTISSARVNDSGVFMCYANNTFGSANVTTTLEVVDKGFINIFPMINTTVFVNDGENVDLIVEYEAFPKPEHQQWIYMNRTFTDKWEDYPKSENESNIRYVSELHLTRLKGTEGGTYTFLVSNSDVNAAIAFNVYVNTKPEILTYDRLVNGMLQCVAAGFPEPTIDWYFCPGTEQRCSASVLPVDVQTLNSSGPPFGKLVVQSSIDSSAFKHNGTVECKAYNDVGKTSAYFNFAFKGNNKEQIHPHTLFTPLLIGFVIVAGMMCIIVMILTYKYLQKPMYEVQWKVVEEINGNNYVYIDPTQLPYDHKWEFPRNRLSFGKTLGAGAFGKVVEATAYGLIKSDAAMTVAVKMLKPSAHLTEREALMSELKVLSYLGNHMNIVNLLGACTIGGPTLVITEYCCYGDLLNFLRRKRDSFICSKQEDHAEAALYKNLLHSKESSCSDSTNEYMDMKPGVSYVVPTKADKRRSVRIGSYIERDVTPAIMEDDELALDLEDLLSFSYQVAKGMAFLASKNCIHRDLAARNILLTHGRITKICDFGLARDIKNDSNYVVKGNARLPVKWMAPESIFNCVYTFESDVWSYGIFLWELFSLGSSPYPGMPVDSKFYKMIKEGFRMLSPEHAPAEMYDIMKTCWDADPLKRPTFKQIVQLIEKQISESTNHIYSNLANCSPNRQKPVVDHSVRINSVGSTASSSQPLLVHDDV
For experiment [5], the target named is Signal transducer and activator of transcription 3 (Homo sapiens) (UniProt P40763). As to the kind of experiment: Inhibition of STAT3 phosphorylation in imatinib-resistant human HMC-1.2 cells at 5 uM after 1 hr by Western immunoblotting analysis.
Chain of Signal transducer and activator of transcription 3 (Homo sapiens) (P40763 whole entry): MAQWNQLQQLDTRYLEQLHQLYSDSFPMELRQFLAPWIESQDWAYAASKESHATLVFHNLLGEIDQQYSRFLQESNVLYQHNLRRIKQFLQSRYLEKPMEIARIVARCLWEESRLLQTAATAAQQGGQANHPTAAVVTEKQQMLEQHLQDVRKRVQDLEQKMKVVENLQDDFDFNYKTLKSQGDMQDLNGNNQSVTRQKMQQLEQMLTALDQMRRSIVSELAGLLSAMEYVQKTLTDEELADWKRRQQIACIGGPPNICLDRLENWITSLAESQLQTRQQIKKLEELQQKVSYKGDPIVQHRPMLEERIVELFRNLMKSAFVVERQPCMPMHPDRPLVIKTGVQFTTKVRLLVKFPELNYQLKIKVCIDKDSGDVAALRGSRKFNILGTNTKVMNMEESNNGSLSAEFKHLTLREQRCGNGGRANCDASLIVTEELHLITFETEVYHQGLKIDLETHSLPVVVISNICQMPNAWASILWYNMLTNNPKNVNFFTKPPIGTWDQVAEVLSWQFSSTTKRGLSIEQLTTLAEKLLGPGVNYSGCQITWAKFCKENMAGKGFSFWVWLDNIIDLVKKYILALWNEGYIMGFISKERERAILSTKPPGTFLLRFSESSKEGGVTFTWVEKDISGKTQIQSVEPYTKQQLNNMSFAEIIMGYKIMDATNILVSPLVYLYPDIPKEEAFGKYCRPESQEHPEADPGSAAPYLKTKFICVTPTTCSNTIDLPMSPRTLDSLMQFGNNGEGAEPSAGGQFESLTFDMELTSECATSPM

Chain of Phosphatidylinositol 4,5-bisphosphate 3-kinase catalytic subunit alpha isoform (P42336 whole entry, canonical isoform): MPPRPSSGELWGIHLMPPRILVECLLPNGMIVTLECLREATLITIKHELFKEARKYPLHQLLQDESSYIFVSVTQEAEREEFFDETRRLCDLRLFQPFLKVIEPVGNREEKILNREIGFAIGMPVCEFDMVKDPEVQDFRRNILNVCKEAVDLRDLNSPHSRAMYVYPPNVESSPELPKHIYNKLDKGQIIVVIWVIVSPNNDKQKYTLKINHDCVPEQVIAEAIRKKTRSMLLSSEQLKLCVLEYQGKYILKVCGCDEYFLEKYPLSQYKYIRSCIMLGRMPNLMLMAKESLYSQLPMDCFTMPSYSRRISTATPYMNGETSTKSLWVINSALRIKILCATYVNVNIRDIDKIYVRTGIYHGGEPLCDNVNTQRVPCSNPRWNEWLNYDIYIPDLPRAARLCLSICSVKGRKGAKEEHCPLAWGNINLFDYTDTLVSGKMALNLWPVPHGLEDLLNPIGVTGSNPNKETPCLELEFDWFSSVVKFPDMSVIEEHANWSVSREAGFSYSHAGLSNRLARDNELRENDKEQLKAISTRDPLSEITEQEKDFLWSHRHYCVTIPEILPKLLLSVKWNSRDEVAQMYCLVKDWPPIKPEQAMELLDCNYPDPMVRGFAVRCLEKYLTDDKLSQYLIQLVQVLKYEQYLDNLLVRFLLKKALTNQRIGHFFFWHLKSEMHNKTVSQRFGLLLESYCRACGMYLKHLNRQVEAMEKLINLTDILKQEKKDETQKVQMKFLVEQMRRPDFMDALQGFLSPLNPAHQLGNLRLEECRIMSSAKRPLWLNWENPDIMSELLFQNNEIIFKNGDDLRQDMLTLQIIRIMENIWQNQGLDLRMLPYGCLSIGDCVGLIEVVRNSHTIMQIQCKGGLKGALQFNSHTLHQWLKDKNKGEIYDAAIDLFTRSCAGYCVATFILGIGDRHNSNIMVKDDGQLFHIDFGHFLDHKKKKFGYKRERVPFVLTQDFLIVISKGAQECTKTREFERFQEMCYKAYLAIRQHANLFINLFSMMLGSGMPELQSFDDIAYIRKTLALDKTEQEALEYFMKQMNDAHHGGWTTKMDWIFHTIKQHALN

Consider `COc1ccc(-c2c[nH]c3ncc(-c4ccc(F)cc4)cc23)cc1OC`, for which the IC50 in experiment [1] is 0.0728 µM; in experiment [2] it was more than 10 µM. For `Cc1ccc(NC(=O)c2ccc(CN3CCN(C)CC3)cc2)cc1Nc1nccc(-c2cccnc2)n1` [IMATINIB], in experiment [3], the IC50 was found to be 17 µM. Turning to `COc1ccc(-c2c[nH]c3ncc(-c4ccncc4)cc23)cc1OC`, the IC50 in experiment [1] was determined as 0.0321 µM; in experiment [2], 9.7 µM.

Regarding `COc1ccc(-c2c[nH]c3ncc(-c4ccccc4C)cc23)cc1OC`, the IC50 in experiment [1] was 0.785 µM; in experiment [2], more than 10 µM. As to `COc1ccc(-c2c[nH]c3ncc(-c4cccc(NC(C)=O)c4)cc23)cc1OC`, the results for the IC50 in experiment [1] and in experiment [4] were 0.0651 µM and 1.16 µM, respectively.

For the molecule `COc1cccc(-c2cnc3[nH]cc(-c4ccc(OC)c(OC)c4)c3c2)c1`, the IC50 in experiment [1] amounted to 0.0287 µM; in experiment [4] it was 1.52 µM. On the same counts, the results for `COc1ccc(-c2c[nH]c3ncc(-c4ccc5c(c4)OCO5)cc23)cc1OC` are 0.0488 µM and 10.8 µM.

With `COc1ccc(-c2c[nH]c3ncc(-c4cccc(N(C)C)c4)cc23)cc1OC`, the concentration for half-maximal inhibition (IC50) in experiment [1] was 0.0292 µM; in experiment [2] it was more than 10 µM. In the case of `COc1ccc(-c2c[nH]c3ncc(-c4cccnc4)cc23)cc1OC`, the half-maximal inhibitory concentration (IC50) in experiment [1] was 0.0601 µM; in experiment [2] it was more than 10 µM; in experiment [4] it was 3.33 µM.

`COc1cc(OC)cc(-c2c[nH]c3ncc(-c4cccc(N)c4)cc23)c1` came in with an IC50 in experiment [1] of 0.32 µM. The same measure, in the same setting: then `Cc1ccc(-c2c[nH]c3ncc(-c4cccc(N)c4)cc23)cc1`, with more than 10 µM.

As for `COc1ccc(-c2c[nH]c3ncc(-c4cccc(C#N)c4)cc23)cc1OC`, the half-inhibitory concentration (IC50) was 0.0638 µM in experiment [1], more than 10 µM in experiment [2] and more than 10 µM in experiment [4].

Turning to `COc1ccc(-c2c[nH]c3ncc(-c4cncc(NS(=O)(=O)c5ccccc5)c4)cc23)cc1OC`, in experiment [1], inhibition was half-maximal at 0.346 µM (IC50). Besides, the inhibition result in experiment [5] was “Active”. Consider `COc1ccc(-c2c[nH]c3ncc(-c4cnc(N)nc4)cc23)cc1OC`, for which the figures for the IC50 in experiment [1] and in experiment [4] were 0.0678 µM and 1.29 µM, respectively. In the case of `COc1ccc(-c2c[nH]c3ncc(-c4cccc(F)c4)cc23)cc1OC`, the results for the IC50 in experiment [1] and in experiment [2] were 0.52 µM and more than 10 µM, respectively. With `COc1ccc(-c2c[nH]c3ncc(-c4ccc(C)c(N)c4)cc23)cc1OC`, the IC50 in experiment [1] is 0.0246 µM; in experiment [4] it was more than 10 µM; in experiment [3] it was 1.43 µM. For `COc1ccc(-c2c[nH]c3ncc(-c4ccc(OCCN5CCOCC5)c(N)c4)cc23)cc1OC`, the IC50 in experiment [1] came to 0.0139 µM; in experiment [4], 8.54 µM. Regarding `COc1ccc(-c2c[nH]c3ncc(-c4ccccc4N)cc23)cc1OC`, the figures for the concentration for half-maximal inhibition (IC50) in experiment [1] and in experiment [2] were 1.33 µM and more than 10 µM, respectively.

`COc1ccc(-c2c[nH]c3ncc(-c4ccc(C#N)cc4)cc23)cc1OC`: the results for the IC50 in experiment [1] and in experiment [2] were 0.426 µM and more than 10 µM, respectively.

For `Cc1nc(Nc2ncc(C(=O)Nc3c(C)cccc3Cl)s2)cc(N2CCN(CCO)CC2)n1` [DASATINIB], in experiment [3], the IC50 turned out to be 0.82 µM.

In the case of `COc1ccc(-c2c[nH]c3ncc(-c4cncc(N)c4)cc23)cc1OC`, the IC50 in experiment [1] is 0.0108 µM; in experiment [2] it was 1.45 µM. On to `COc1cc(N)cc(-c2cnc3[nH]cc(-c4ccc(OC)c(OC)c4)c3c2)c1`, for which the IC50 in experiment [1] was 0.0262 µM; in experiment [4], more than 10 µM. For the molecule `COc1ccc(-c2c[nH]c3ncc(-c4cccc(N)c4)cc23)cc1`, the IC50 in experiment [1] amounted to 0.398 µM. On to `COc1ccc(-c2cnc3[nH]cc(-c4ccc(OC)c(OC)c4)c3c2)c(OC)c1`, for which the figures for the half-inhibitory concentration (IC50) in experiment [1] and in experiment [4] were 0.0292 µM and 5.46 µM, respectively. In the case of `COc1ccc(-c2c[nH]c3ncc(-c4cccc(C)c4)cc23)cc1OC`, the half-inhibitory concentration (IC50) in experiment [1] is 0.261 µM; in experiment [2], more than 10 µM. For the molecule `COc1ccc(-c2c[nH]c3ncc(-c4cc(F)cc(F)c4)cc23)cc1OC`, the results for the IC50 in experiment [1] and in experiment [2] were 0.102 µM and more than 10 µM, respectively. With `COc1ccc(-c2c[nH]c3ncc(-c4ccc(N)cc4)cc23)cc1OC`, the 50% inhibitory concentration (IC50) is 0.0091 µM in experiment [1] and 0.0568 µM in experiment [4]. In the case of `COc1ccc(-c2c[nH]c3ncc(-c4ccc(C)cc4)cc23)cc1OC`, the half-maximal inhibitory concentration (IC50) in experiment [1] is 0.571 µM; in experiment [2], more than 10 µM; in experiment [4], more than 10 µM. Take `Nc1cccc(-c2cnc3[nH]cc(-c4cccc(N)c4)c3c2)c1`: the half-maximal inhibitory concentration (IC50) in experiment [1] stood at 0.0767 µM. As to `COc1ccc(-c2c[nH]c3ncc(-c4ccccc4)cc23)cc1OC`, the IC50 in experiment [1] is 0.135 µM; in experiment [2], more than 10 µM. `COc1ccc(-c2c[nH]c3ncc(-c4cccc(N)c4)cc23)cc1F`: 0.104 µM corresponded to half-maximal inhibition in experiment [1] (IC50). Take `COc1ccc(-c2c[nH]c3ncc(-c4ccc(Cl)cc4)cc23)cc1OC`: the IC50 in experiment [1] was 0.457 µM; in experiment [2], more than 10 µM. For `COc1cccc(-c2c[nH]c3ncc(-c4cccc(N)c4)cc23)c1`, the IC50 in experiment [1] was determined as 0.67 µM. Still for that read-out and setting: then `COc1ccc(-c2c[nH]c3ncc(-c4cccc(NS(=O)(=O)c5ccccc5)c4)cc23)cc1OC`, with 0.126 µM; and `Nc1cccc(-c2cnc3[nH]cc(-c4ccc(Cl)cc4)c3c2)c1`, with 2.26 µM. For `COc1ccc(-c2c[nH]c3ncc(-c4cccc(N)c4)cc23)cc1OC`, the IC50 in experiment [1] was 0.0063 µM; in experiment [2], more than 10 µM; in experiment [4] it was 1.06 µM; in experiment [3], 1.68 µM. Turning to `COc1ccc(-c2cnc3[nH]cc(-c4ccc(OC)c(OC)c4)c3c2)cc1`, the IC50 in experiment [1] is 0.0321 µM; in experiment [2], more than 10 µM; in experiment [4], 0.371 µM.

`Nc1cccc(-c2cnc3[nH]cc(-c4ccccc4N)c3c2)c1` yielded a half-inhibitory concentration (IC50) in experiment [1] of 1.42 µM. In the case of `Cc1ccc(C(=O)Nc2ccc(CN3CCN(C)CC3)c(C(F)(F)F)c2)cc1C#Cc1cnc2cccnn12` [PONATINIB], the IC50 in experiment [3] worked out at 0.35 µM.
